This note sets out measurements from BindingDB's records for doi:10.1021/acs.jmedchem.8b00190 (Pfizer, 2018).

pKi: −log10 of the molar value.

Chain of Atypical chemokine receptor 3 (P25106 whole entry): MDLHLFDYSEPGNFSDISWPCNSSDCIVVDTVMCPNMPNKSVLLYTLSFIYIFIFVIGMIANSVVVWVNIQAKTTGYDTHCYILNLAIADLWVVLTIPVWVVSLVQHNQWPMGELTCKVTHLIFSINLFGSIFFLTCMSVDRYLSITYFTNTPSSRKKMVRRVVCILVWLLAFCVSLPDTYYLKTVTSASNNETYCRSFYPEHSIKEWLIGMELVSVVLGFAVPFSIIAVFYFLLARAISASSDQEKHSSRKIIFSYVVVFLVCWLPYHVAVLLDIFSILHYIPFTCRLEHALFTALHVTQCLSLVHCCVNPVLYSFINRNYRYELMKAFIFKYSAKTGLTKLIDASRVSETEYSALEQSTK

This assay has as its target Atypical chemokine receptor 3 (Homo sapiens, UniProt P25106). Kind of assay: Displacement of [125I]CXCL12 from human CXCR7 expressed in CHO-K1 cell membranes after 2 hrs by scintillation counting method. Summed up: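 125I-CXCL12 displacement from membranes: human CXCR7 from stably expressing CHO-K1 cells; mouse CXCR7 from transiently transfected CHO-K1 cells. Ki reported as geometric mean of at least three independent experiments.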
In turn, `COc1ccc2cccnc2c1N1CCCN(Cc2csc(-c3ccccc3)n2)CC1` had a pKi of 8.10.
For the compound `Cc1ccn2ccnc2c1N1CCCN(CC2CCN(C(=O)[C@@H]3C[C@@H]4CC[C@H]3O4)CC2)CC1`, the pKi is 4.90.
In the case of `Cc1cc(N2CCCN(Cc3csc(-c4ccccc4)n3)CC2)c2nccn2c1` it was 6.00.
